Laboratory results taken from PMC4582152 (International Journal of Biological Sciences, 2015).

Assays:
DhelOBP21-T119N mutant = test: Competitive fluorescence binding assay with 1-NPN as probe, mutant T119N; set-up: species or system Dastarcus helophoroides; conditions: for Binding affinity of mutant T119N compared with DhelOBP-WT: pH 5.0; for Binding ability of mutant T119N compared with DhelOBP-WT: pH 7.4
Outline: (§1)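 Competitive displacement at pH 7.4 or pH 5.0: 2 μM recombinant protein with a standard concentration of 1-NPN, titrated with aliquots of odorant volatiles (stocks in methanol). Fluorescence is read as for the 1-NPN titration. IC50 is the competitor concentration that halves the initial fluorescence. Ki = IC50/(1+[1-NPN]/K1-NPN), using the Scatchard Kd. Three independent measurements; reported as 1/Ki*1000.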

DhelOBP21-I84N mutant = test: Competitive fluorescence binding assay with 1-NPN as probe, mutant I84N; set-up: species or system Dastarcus helophoroides
Outline: as §1

Row | Compound | Binding affinity of mutant T119N compared with DhelOBP-WT (DhelOBP21-T119N mutant) | Binding affinity of mutant I84N compared with DhelOBP-WT (DhelOBP21-I84N mutant; pH 5.0) | Binding affinity of mutant I84N compared with DhelOBP-WT (DhelOBP21-I84N mutant; pH 7.4) | Binding ability of mutant T119N compared with DhelOBP-WT (DhelOBP21-T119N mutant)
1 | CC12CCC(CC1=O)C2(C)C (stereo not shown) [Camphor, camphor] | did not show any apparent difference | did not show any apparent difference | – | –
2 | CC1=CCC(=C(C)C)CC1 [Terpinolene] | relatively higher affinity | – | better than with DhelOBP-WT | –
3 | C=CC(=C)CCC=C(C)C [Myrcene, myrcene] | – | – | – | declined significantly
4 | Cc1cc(C(C)(C)C)c(O)c(C(C)(C)C)c1 [Butylated hydroxytoluene, butylated hydroxytoluene] | – | relatively higher affinities | – | greater binding ability
5 | C=C1C2CCC(C2)C1(C)C (stereo not shown) [Camphene, camphene] | did not show any apparent difference | did not show any apparent difference | – | declined significantly
